# Screening data from PubChem BioAssay.
# TAAR1 antag: human TAAR1 antagonism. Q96RJ0. CHO RD-HGA16 TAAR1, Fluo-8 calcium fluorescence, antagonist. inhibition, % at 3 µM. 360,000 compounds, 1.5% hits. AID 624466;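 active = inhibition above a per-plate cutoff, the mean inhibition of test compounds on that plate plus 3 SD, cut at about 49% in these data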
# Target sequence (Q96RJ0 whole entry, looked up): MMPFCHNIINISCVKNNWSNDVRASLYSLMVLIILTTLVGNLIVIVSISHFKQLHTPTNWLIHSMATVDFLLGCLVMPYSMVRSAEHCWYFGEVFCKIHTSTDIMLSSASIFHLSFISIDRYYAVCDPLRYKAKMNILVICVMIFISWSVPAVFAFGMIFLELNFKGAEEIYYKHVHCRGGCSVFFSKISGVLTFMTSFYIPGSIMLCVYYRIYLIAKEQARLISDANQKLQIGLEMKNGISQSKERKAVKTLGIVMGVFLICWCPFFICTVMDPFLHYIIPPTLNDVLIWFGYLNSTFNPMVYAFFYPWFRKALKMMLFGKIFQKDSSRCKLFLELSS
#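 Test system: hTAAR1-expressing CHO RD-HGA16 cells, Gα16-coupled; Probe or stimulus: EC80 β-phenethylamine stimulus; Compound dosing: single nominal final test compound concentration of 3 µM; Timing: 140 s kinetic read after compound, 140 s after agonist; Signal: Fluo-8 calcium-sensitive fluorescence; Measure: % inhibition of agonist calcium response; Controls: DMSO and EC80 PEA controls.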
# CRFR2-BP ag: agonists of human CRF-binding protein/CRF-R2 receptor complex | HEK293 CRF-R2/CRF-BP, calcium dye fluorescence (FLIPR); percent of saturating CRF peptide response | activation, % at 13.2 µM | 350,000 compounds, 0.46% hits | AID 588473;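 active = activation of at least 50%, plus an integration ratio under a set limit after plate pattern correction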
# TMEM16A act: activators or potentiators of mouse TMEM16A chloride channel; 340,000 compounds, 0.3% hits; AID 623877; B-score at 10 µM; Q8BHY3; HEK293 TMEM16A/YFP-H148Q/I152L, iodide quench fluorescence; hits give low values;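 active = fluorescence-ratio B-score plate-corrected deviation score at least 3 library SD below zero, with starting fluorescence score within 5 deviations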;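 note: channel opened by trigger with iodide after compound preincubation; score built on the fluorescence ratio of max minus min over baseline; more negative score means more quench and so TMEM16A activation or potentiation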
# TAAR1 agonist: agonists of human TAAR1; CHO RD-HGA16 TAAR1, Fluo-8 calcium fluorescence; vehicle wells 0%, saturating PEA agonist 100%; Q96RJ0; activation, % at 3 µM; 360,000 compounds, 0.99% hits; AID 624467;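 active = activation above the mean activation of all test compounds in the run plus 3 SD, cut at about 38% in these data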
#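 System: CHO-derived RD-HGA16 cells with stable Gα16 and human TAAR1. Times: 17-24 h plating, Fluo-8 75 min 37 °C, 30 min RT. Measured by: calcium-sensitive Fluo-8 signal, excitation 470-495, emission 515-575 nm. Read-out basis: % activation relative to PEA EC100 response. Control set: DMSO and PEA EC100. Repeats: no replicates (n 1).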
# CRFR2-BP antag: blocks CRF-induced signaling of the CRF-BP/CRF-R2 complex; HEK293 CRF-R2/CRF-BP, CRF-induced calcium fluorescence; 350,000 compounds, 0.59% hits; AID 588475; inhibition, % at 11.8 µM;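 active = inhibition of the ligand-induced calcium signal above about 50% at the single tested concentration, limit read from the data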
# TMEM16A inh: inhibitors of mouse TMEM16A calcium-activated chloride channel; 310,000 compounds, 1.2% hits; normalized B-score (activity score, 25-100; higher = stronger inhibition) at 10 µM; HEK293 TMEM16A/YFP iodide influx fluorescence, ionomycin; Q8BHY3;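 active = ratio plate-corrected score three or more library SD toward inhibition, starting fluorescence score within five deviations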;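 note: score derived from kinetic fluorescence span divided by baseline fluorescence per well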
# TMEM16A reconf: TMEM16A (mouse) chloride channel inhibition, re-confirmation | 2,300 compounds, 39% hits | HEK293 TMEM16A/YFP-H148Q, iodide quench fluorescence; ionomycin added to raise cell calcium | inhibition, % at 10 µM | AID 652189 | shares compounds with TMEM16A inh;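 active = mean duplicate percent inhibition, scaled so buffer wells are 0 and the reference blocker 100, over three buffer SD above buffer mean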
# TMEM16A Ca cntr: calcium mobilization counter-screen hit for TMEM16A inhibitor series. shares compounds with TMEM16A inh. TMEM16A/YFP HEK293, Fluo4 calcium mobilization. calcium response (% of ionomycin), % at 10 µM. 2,300 compounds, 2% hits. AID 652231;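 active = duplicate-averaged calcium signal over 20% of the ionomycin maximum, relative to buffer baseline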;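 note: each well's signal is peak minus trough fluorescence divided by its pre-addition baseline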
# YFP-HEK293 quench: acts in parental YFP-HEK293 cells lacking TMEM16A, counter-screen; 2,300 tested, under 10 active; YFP ratio F(max-min)/F0 at 10 µM; shares compounds with TMEM16A inh; iodide YFP quench, ionomycin;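 active = yellow fluorescent protein signal ratio exceeding the buffer control mean by over 5 SD of those controls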;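 note: ratio is mean of duplicate wells from kinetic YFP trace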
# ClC-1 rat inh: selectivity of TMEM16A inhibitors: inhibition of rat ClC-1 chloride channel; 2,300 tested, under 10 active; ratio percent, % at 10 µM; AID 652236; shares compounds with TMEM16A inh; CHO ClC-1-YFP, iodide influx fluorescence quench; iodide control reads 0, buffer control 100;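 active = duplicate-mean ratio percent above the mean of iodide-only control wells, which defines zero, plus 5 of their SD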;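 note: higher percent means stronger block of ClC-1 iodide influx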
# Hits are given with their value; i = inactive; nt = no result given. In the library only some 3.9% were active in any assay of this set; here they are far more common.
SMILES,TAAR1 antag,CRFR2-BP ag,TMEM16A act,TAAR1 agonist,CRFR2-BP antag,TMEM16A inh,TMEM16A reconf,TMEM16A Ca cntr,YFP-HEK293 quench,ClC-1 rat inh
CC(C)c1nc(SCC(=O)Nc2nc3c(s2)CCCC3)c2ccccc2n1,i,i,i,i,i,25,i,i,i,i
O=C(c1cc(COc2cccc3cnccc23)on1)N1CCCC(CCCO)C1 (stereo not given),i,i,i,i,i,25,40%,i,i,i
CCN(C(=O)c1ccnn1C)c1ccccc1,i,i,i,i,i,i,nt,nt,nt,nt
COc1ccc(NC(=O)c2c(N)cnn2C)cc1,i,i,i,i,i,i,nt,nt,nt,nt
Cc1ccccc1S(=O)(=O)N1[C@@H](c2ccc(F)cc2)C(C(=O)O)=CC[C@H]1c1ccc(Cl)cc1,i,i,i,i,i,100,28%,i,i,i
CCC(NC(=O)C(C)NC)C(=O)N1CCCC1C(=O)NC1CCCc2ccccc21 (stereo not given),i,i,i,i,i,nt,nt,nt,nt,nt
O=C(Nc1ccn(-c2ccccc2)n1)c1ccc(S(=O)(=O)N2CCCCCC2)cc1,i,i,i,i,i,25,i,i,i,i
CCCCn1c(CN2CCN(c3cccc(Cl)c3)CC2)nc2c1c(=O)n(C)c(=O)n2C,i,i,i,i,i,25,i,i,i,i
CCOc1ccc(C(=O)C(C)OC(=O)Cn2[nH]c(=O)c3ccccc3c2=O)cc1 (stereo not given),i,i,i,i,i,i,nt,nt,nt,nt
Cc1ccc(NC(=O)COc2coc(CN3CCN(Cc4ccccc4)CC3)cc2=O)cc1,i,i,i,i,i,25,i,i,i,i
O=C(c1ccco1)N1CCCC(c2nc(-c3ccc(S(=O)(=O)NCc4ccccc4)cc3)no2)C1 (stereo not given),59,i,i,i,i,25,44%,i,i,i
Cc1nnc(SCC(=O)c2cc(C)n(-c3ccc4c(c3)OCO4)c2C)s1,i,63,-6.1,i,i,25,i,21%,i,i
Cc1ccc(N(C)S(=O)(=O)c2cc(-c3cnc(C4CC4)o3)ccc2C)cc1,i,i,i,i,i,100,20%,i,i,i
CC(C)c1ccc(C(=O)OCC(=O)NC2CCCC2)cc1,i,i,i,i,i,i,nt,nt,nt,nt
Cc1ccc(Sc2ncccc2COC(=O)Nc2ccccc2)cc1,i,i,i,i,i,100,i,i,i,i
CC1CN(C(=O)c2ccc(NS(=O)(=O)c3ccc(F)cc3)cc2)CC(C)O1 (stereo not given),i,i,i,i,i,i,nt,nt,nt,nt
CCOC(=O)CCCCCC(=O)Nc1ccc2c(c1)CC(=O)N([C@@H](C)CO)C[C@H](C)[C@@H](CN(C)C(=O)Nc1ccc3c(c1)OCO3)O2,i,i,i,i,i,nt,nt,nt,nt,nt
C[C@H](NC(=O)c1nc[nH]c1C(=O)N1CCN(C(=O)OC(C)(C)C)CC1)C(=O)OCc1ccccc1,i,i,i,i,i,i,nt,nt,nt,nt
O=S(=O)(c1cccs1)N1CCN(c2ccnc3cc(Cl)ccc23)CC1,i,i,i,i,i,i,nt,nt,nt,nt
Nc1cc(S(=O)(=O)Nc2ccc(Cl)cc2)ccc1N1CCOCC1,i,i,i,i,i,25,i,i,i,i
COc1ccc(NC(=O)c2cccc(S(=O)(=O)N3CCc4ccccc43)c2)cn1,i,i,i,i,i,25,i,i,i,i
Cc1ccc(C(=O)N/C(=C\c2ccco2)C(=O)NCCc2c[nH]c3ccccc23)cc1,i,i,i,i,i,i,nt,nt,nt,nt
O=C(O[C@H]1[C@H](Oc2ccccc2COC(=O)C2(O)C=CCCC2=O)O[C@H](CO)[C@@H](O)[C@@H]1O)c1ccccc1 (stereo not given in full),nt,nt,nt,nt,nt,i,nt,nt,nt,nt
C[C@]12CC[C@H]3[C@@H](CCC4=CC(=O)CC[C@@]43C)[C@@H]1CC[C@@H]2C(=O)CO,i,i,i,i,i,i,nt,nt,nt,nt
Oc1ccc(-c2[nH]ncc2-c2ccc(Br)cc2)c(O)c1,i,i,i,i,i,i,nt,nt,nt,nt
SMILES,TAAR1 antag,CRFR2-BP ag,TMEM16A act,TAAR1 agonist,CRFR2-BP antag,TMEM16A inh,TMEM16A reconf,TMEM16A Ca cntr,YFP-HEK293 quench,ClC-1 rat inh
CCCCN(Cc1ccccc1)S(=O)(=O)c1cc(Br)cc2c1N(C(C)=O)C(C)C2 (stereo not given),i,i,i,i,i,25,i,i,i,i
Cc1ccc(O)c(-c2cc(C(F)(F)F)[nH]n2)c1,i,i,i,i,i,100,56%,i,i,i
O=C(CN1C(=O)c2ccccc2C1=O)N1CCN=C1c1ccccc1,i,i,i,i,i,i,nt,nt,nt,nt
Cc1ccc2nc3c(cc(C#N)c(=N)n3Cc3cccnc3)c(=O)n2c1,nt,nt,nt,nt,nt,i,nt,nt,nt,nt
c1ccc2[nH]c(CSc3ncnc4c3oc3ccccc34)nc2c1,i,i,i,i,i,100,22%,i,i,i
CC(C)N(C(=O)[C@H]1CC(CC(=O)NCCC2=CCCCC2)C(=O)N2CCc3c([nH]c4ccccc34)[C@]12C)C(C)C (stereo not given in full),i,i,nt,i,i,nt,nt,nt,nt,nt
O=C(O)c1ccc(N=Nc2c(O)[nH]c3ccc(Br)cc23)cc1,i,i,i,i,i,i,17%,i,i,i
Cc1cc(C(=O)CSc2nnc(-c3cccs3)o2)c(C)n1-c1ccccc1,i,i,i,i,i,100,i,i,i,i
CCOC(=O)Cc1csc(NC(=O)Cc2ccc(Cl)cc2)n1,i,i,i,i,i,i,nt,nt,nt,nt
Cc1ccc(S(=O)(=O)N2CCCCC2)cc1NC(=O)CSc1ncn[nH]1,i,i,i,i,i,i,nt,nt,nt,nt
CCCc1cc(C(N)=O)c(NC(C)=O)s1,i,i,i,i,i,100,i,i,i,i
Cc1cccc(Oc2cnn(C(C)(C)C)c(=O)c2Cl)c1,i,i,i,i,i,25,i,i,i,i
O=c1cc(C(F)(F)F)[nH]c2ccc(C(F)(F)F)cc12,i,i,i,i,i,100,34%,i,i,i
Cc1cc(C(=O)CSc2nc3ccccc3[nH]2)c(C)n1C,i,i,i,i,i,i,nt,nt,nt,nt
COc1ccc2cc(C(=O)NCCO)sc(=O)c2c1OC,i,i,i,i,i,25,i,i,i,i
CC(=O)Nc1ccc(S(=O)(=O)Nc2nnc(Cc3ccc(Cl)cc3)s2)cc1,i,i,i,i,i,i,nt,nt,nt,nt
COc1ccc(CCNC(=O)C2CCCCC2C(=O)O)cc1OC (stereo not given),nt,nt,nt,nt,nt,i,nt,nt,nt,nt
Cc1ccc(-c2nc3cccnc3o2)cc1NC(=O)COc1ccc(C(C)(C)C)cc1,69,i,i,i,i,25,i,21%,i,i
O=C1C(Cl)=C(O)C2(Cl)C(Cl)=C(Cl)C12Cl (stereo not given),i,i,i,i,i,nt,nt,nt,nt,nt
